Lipid uptake data for four molecules are collected here from PubChem BioAssay AID602155 (Broad Institute, 2011).

Activity calls are given as the source filed them.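 Rule for the calls: active = radiolabeled lipid uptake into receptor liposomes lowered versus untreated receptor liposomes, like the reference inhibitor; inactive = the rest.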

Scavenger receptor class B member 1 (Mus musculus), sequence (Q61009 whole entry, looked up): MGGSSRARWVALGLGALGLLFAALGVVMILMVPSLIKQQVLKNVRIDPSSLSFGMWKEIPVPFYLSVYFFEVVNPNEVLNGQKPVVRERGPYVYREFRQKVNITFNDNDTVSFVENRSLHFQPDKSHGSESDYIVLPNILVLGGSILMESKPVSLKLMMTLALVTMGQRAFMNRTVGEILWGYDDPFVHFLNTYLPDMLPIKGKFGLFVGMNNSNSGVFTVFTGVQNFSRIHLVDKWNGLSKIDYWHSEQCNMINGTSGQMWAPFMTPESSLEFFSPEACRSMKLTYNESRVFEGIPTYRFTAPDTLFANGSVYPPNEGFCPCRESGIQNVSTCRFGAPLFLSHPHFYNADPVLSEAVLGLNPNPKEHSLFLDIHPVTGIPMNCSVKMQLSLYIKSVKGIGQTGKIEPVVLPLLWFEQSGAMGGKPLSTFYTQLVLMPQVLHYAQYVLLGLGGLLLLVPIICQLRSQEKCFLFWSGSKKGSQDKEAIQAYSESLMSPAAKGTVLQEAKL

The experiment concerns the target Scavenger receptor class B member 1 (Mus musculus) (UniProt Q61009). The experiment in a line: inhibitors of purified SR-BI lipid uptake, orthogonal assay for SR-BI HDL uptake inhibitor project, biochemical, reconstituted liposomes, [3H]CE-HDL, scintillation, dry powder (AID 602155). Particulars: SR-BI proteoliposomes, [3H]CE-HDL selective uptake, at 1 µM, stronger effect = lower value. The method, boiled down: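 System: murine SR-BI proteoliposomes. Probe or stimulus: [3H]CE-labeled HDL. Incubation: 60 min compound–liposome pre-incubation, then 4 h HDL at 37 °C. Evaluation: percent of control selective lipid uptake. Benchmarks: SR-BI liposomes in DMSO (100%) versus receptor-free liposomes (0%).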
For the molecule `CCOC(=O)N1CCC(NC(=O)c2ccc3c(c2)N(Cc2ccc(F)cc2)CCS3)CC1`, the lipid uptake is 52.9%. Then `COc1ccc(-c2nnn(CC(=O)N(C3CCCCC3)C(C)C(=O)NC3CCCC3)n2)cc1OC` (centres undefined), with 46.9%; and `CCC(=O)N1CCc2cc(-c3csc(NC(=O)c4ccco4)n3)ccc21`, with 63.1%; and `O=C(Nc1ccccc1)c1ccccc1NS(=O)(=O)c1ccc(Cl)cc1`, with 128% (inactive).
